Laboratory results from paper PMC12508127 (Nature Communications, 2025).
Values after ≈ are worked out from the molar mass of the structure shown. Where two headings read alike, the source gives them in different places.

Experiments:
[1] = test system: FHB (Fusarium graminearum); conditions: in vivo
[2] = Average thousand grain weight and yield increase, FHB field trial; format: in vivo, wheat; conditions: 150 g a.i./ha
How it was run: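 Field plots (20 m2) in Huai'an, wheat variety yannong 1212, with Fusarium graminearum head blight. Test compound as 10% emulsifiable concentrate at 112.5, 150 and 180 g a.i./ha, sprayed at early and peak anthesis. Commercial fungicides served as positive controls and water as negative control. Five-point sampling, 100 mature spikes per point, pooled, air-dried and threshed. 1000 random grains weighed, three replicates per treatment.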

Phytophthora infestans = format: cell-based
Alternaria alternata = format: cell-based; conditions: 1.56 mg/L
Alternaria solani = format: cell-based; conditions: 1.56 mg/L
[3] = test system: wheat powdery mildew (WPM, Erysiphe graminis); format: in vivo; conditions: greenhouse
WPM (Erysiphe graminis) = format: in vivo; conditions: WPM field trial, 187.5 g a.i./ha
[4] = test system: cucumber powdery mildew (CPM, Sphaerotheca fuliginea); conditions: in vivo
Fusarium graminearum = format: cell-based
Phytophthora capsica = format: cell-based; conditions: 1.56 mg/L
Exserohilum turcicum = format: cell-based; conditions: 1.56 mg/L
[5] = test system: deoxynivalenol (DON) content; format: in vivo, wheat; conditions: field; for DON content: wheat flour
[6] = test system: zebrafish (Brachydanio rerio H-B.); assay: Acute toxicity zebrafish, static test; format: in vivo
How it was run: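 Juvenile zebrafish (not sexually mature) held at 22–23 °C on a 16–8 h light-dark cycle. Static exposure followed the national fish acute toxicity guideline. Definitive test used 1.20, 1.00, 0.833, 0.694, 0.578 and 0.482 mg a.i./L, with dechlorinated tap water as blank control. One replicate of 10 fish per group.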

[7] = test system: Fusarium pseudograminearum; format: cell-based
Sclerotinia sclerotiorum = format: cell-based; conditions: 1.56 mg/L
porcine SDH = porcine SDH (Sus scrofa, UniProt A5GZW8+D0VWV4+Q007T0); assay: SDH activity assay; format: biochemical; conditions: read-out: Ki, Porcine; inhibition constant against porcine SDH
Ustilaginoidea virens = format: cell-based; conditions: 1.56 mg/L
ScSDH = ScSDH (Saccharomyces cerevisiae, UniProt P21801+P33421+P37298+Q00711); assay: SDH activity assay; format: biochemical
Fusarium oxysporum = format: cell-based; conditions: 1.56 mg/L

ScSDH, sequence (Q00711 29-640): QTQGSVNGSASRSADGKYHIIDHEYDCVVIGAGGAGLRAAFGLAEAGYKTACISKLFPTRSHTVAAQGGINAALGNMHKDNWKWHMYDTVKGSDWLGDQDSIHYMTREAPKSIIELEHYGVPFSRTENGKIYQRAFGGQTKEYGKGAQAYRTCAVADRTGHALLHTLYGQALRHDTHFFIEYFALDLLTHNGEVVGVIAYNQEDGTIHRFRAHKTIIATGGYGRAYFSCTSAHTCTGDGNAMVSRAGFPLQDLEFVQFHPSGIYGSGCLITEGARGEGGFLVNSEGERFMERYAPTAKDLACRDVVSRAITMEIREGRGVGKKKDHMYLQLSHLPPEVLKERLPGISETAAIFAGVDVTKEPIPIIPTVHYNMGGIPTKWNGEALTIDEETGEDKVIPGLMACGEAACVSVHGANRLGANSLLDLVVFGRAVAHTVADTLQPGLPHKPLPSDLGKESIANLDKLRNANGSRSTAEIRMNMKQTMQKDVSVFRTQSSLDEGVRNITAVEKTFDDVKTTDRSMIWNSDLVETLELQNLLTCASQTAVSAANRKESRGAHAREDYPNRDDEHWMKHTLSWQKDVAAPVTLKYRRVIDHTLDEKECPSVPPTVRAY
ScSDH, sequence (P21801 21-266): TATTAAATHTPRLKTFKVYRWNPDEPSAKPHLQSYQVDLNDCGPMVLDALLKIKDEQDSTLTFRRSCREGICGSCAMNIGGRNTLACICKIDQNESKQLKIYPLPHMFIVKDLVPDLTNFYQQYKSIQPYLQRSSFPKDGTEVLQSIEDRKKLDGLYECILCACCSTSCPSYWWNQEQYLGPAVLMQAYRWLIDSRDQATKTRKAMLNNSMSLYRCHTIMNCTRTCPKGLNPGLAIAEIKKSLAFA
ScSDH, sequence (P33421 51-198): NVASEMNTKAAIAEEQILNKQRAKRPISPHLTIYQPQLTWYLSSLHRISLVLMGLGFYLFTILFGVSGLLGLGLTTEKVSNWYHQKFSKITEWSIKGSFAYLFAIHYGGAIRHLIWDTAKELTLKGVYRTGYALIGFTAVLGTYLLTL
ScSDH, sequence (P37298 32-181): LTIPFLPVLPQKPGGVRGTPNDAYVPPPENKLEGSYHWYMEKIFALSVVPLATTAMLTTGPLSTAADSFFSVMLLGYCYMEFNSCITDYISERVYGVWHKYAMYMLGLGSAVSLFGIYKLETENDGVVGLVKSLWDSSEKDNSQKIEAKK
porcine SDH, sequence (Q0QF01 43-664 partner): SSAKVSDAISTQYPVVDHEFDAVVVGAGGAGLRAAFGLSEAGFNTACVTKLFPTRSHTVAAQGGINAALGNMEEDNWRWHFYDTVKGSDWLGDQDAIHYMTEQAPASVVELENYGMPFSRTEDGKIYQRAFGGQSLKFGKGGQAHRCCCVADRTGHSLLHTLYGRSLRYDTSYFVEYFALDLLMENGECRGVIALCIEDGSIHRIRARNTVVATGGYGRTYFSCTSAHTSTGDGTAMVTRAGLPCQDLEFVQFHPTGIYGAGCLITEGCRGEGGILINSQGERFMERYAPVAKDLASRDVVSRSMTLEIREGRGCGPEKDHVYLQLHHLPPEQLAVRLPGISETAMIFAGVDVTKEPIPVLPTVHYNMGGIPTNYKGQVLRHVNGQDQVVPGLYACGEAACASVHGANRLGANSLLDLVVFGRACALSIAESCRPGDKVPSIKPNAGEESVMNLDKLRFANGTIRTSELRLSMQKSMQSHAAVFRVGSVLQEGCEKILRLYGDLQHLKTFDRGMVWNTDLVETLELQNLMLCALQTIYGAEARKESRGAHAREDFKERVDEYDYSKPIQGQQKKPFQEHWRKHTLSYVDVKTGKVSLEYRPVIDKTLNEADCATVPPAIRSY
porcine SDH, sequence (Q007T0 29-280): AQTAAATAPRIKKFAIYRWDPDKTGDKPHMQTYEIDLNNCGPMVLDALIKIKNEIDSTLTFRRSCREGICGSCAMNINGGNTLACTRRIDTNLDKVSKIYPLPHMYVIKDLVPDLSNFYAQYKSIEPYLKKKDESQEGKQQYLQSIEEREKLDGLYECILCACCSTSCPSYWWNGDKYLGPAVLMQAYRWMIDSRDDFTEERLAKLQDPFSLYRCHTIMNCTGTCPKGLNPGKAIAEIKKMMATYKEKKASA
porcine SDH, sequence (D0VWV4 30-169): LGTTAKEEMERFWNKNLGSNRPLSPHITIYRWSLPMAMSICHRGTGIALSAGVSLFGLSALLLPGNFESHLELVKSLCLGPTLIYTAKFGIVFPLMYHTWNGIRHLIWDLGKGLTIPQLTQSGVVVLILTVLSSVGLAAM
porcine SDH, sequence (A5GZW8 57-159 limits assumed): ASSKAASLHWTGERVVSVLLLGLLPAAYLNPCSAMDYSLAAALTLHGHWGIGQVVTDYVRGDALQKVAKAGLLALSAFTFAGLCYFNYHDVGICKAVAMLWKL

CC(C)(C)C(O)(CCc1ccc(Cl)cc1)Cn1cncn1 (centres unmarked) [tebuconazole]
Control efficiency (%) [1]: 84.45%

OCC1=C[C@H](N[C@H]2C[C@H](CO)[C@@H](O[C@@H]3O[C@H](CO)[C@@H](O)[C@H](O)[C@H]3O)[C@H](O)[C@H]2O)[C@H](O)[C@@H](O)[C@@H]1O [validamycin]
Control efficiency (%) [1]: 48.42%

C=C(CN(C(=O)c1c(C(F)F)nn(C)c1F)C1CC1)c1ccc(Cl)cc1Cl [E8, enprocymid]
Yield increase rate (%) [2]: 10.18% | inhibition rate (%), Pi (Phytophthora infestans): 81.97% | inhibition rate (%), Aa (Alternaria alternata): 95.67% | inhibition rate (%), As (Alternaria solani): 80.00% | EC50 ([3]; WPM): 0.0462 µg/mL (≈ 0.11 µM) | activity against WPM relative to PYD [3]: over 20 fold | Control efficiency (%) (WPM (Erysiphe graminis)): 92.38% | EC50 [4]: 0.5431 µg/mL (≈ 1.3 µM) | inhibition rate (%), Fg (Fusarium graminearum): 97.31% | inhibition rate (%), Pc (Phytophthora capsica): 76.33% | inhibition rate (%), Et (Exserohilum turcicum): 100.00% | DON inhibition rate (%) ([5]; 150 g a.i./ha): 86.05% | DON inhibition rate (%) ([5]; 180 g a.i./ha): 89.40% | DON content ([5]; 150 g a.i./ha): 217.5 µg/kg | DON content ([5]; 180 g a.i./ha): 165.3 µg/kg | Control efficiency (%) [1]: 88.81% | Toxicity level ([6]; by LC50 (96 h)): moderately toxic | LC50 (96 h) ([6]; static test, 96 h): 1.01 mg a.i./L | inhibition rate (%), Fp [7]: 85.33% | inhibition rate (%), Ss (Sclerotinia sclerotiorum): 74.67% | Ki (porcine SDH): 281 ± 14 nM | inhibition rate (%), Uv (Ustilaginoidea virens): 100.00% | potency relative to PYD (IC50) (ScSDH; E8 IC50 vs PYD IC50, ScSDH): ~1.3 fold | IC50 (ScSDH; against ScSDH): 30 ± 3 nM | Species selectivity (ScSDH; ratio of Ki for porcine SDH and ScSDH): 14.78 | Ki (ScSDH; read-out: Ki, Yeast, inhibition constant against ScSDH): 19 ± 1 nM | inhibition rate (%), Fo (Fusarium oxysporum): 87.33%
